# Experimental data: PMC7332640 (Acta Pharmaceutica Sinica. B, 2019)
# Assays:
# [1] = In vitro phosphorylation of compounds in human whole blood; format: in vitro ADME; conditions: for Vmax (phosphorylation): 37 °C, 60 min, 1–100 μmol/L; for Km: read-out: Km (phosphorylation), 37 °C, 60 min, 1–100 μmol/L
# Method in brief: (§1)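 Test compound was spiked directly into fresh whole blood at eight levels from 1 to 100 and incubated at 37 °C for 60 min. Reactions were quenched with ice-cold acetonitrile, vortexed and centrifuged. The supernatant was analysed by LC-MS/MS for phosphate formation. Km and Vmax were obtained by nonlinear fitting to the Michaelis–Menten equation.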
# [2] = In vitro phosphorylation of compounds in rat whole blood; format: in vitro ADME; conditions: for Vmax (phosphorylation): 37 °C, 60 min, 1–100 μmol/L; for Km: read-out: Km (phosphorylation), 37 °C, 60 min, 1–100 μmol/L
# Method in brief: as §1
# [3] = format: in vivo; conditions: Sprague–Dawley rats, oral 3 mg/kg
# Method in brief: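 Male Sprague–Dawley rats, three per group, were fasted 12 h, dosed orally at 3 mg/kg in 0.5% hydroxypropyl methylcellulose, and fed 4 h postdose. Heparinized orbital blood was taken from 0.08 to 48 h, including 6 h, and protein-precipitated with acetonitrile. Parent and phosphorylated drug were quantified by positive-ESI MRM LC-MS/MS on a C18 column with a formic acid water/methanol gradient.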
CLint (phosphorylation) [1],CLint (phosphorylation) [2],phosphorylation level at 6 h after dosing [3],SMILES,Vmax (phosphorylation) [1],Km [1],Vmax (phosphorylation) [2],Km [2]
0.013 µL/min,0.930 µL/min,80%,"CCCCCCCCc1ccc(CCC(N)(CO)CO)cc1 [FTY720, fingolimod, reference compound]",0.33 ± 0.05 pmol/min,25.7 ± 4.2 µM,63.4 ± 10.2 pmol/min,68.2 ± 11.2 µM
0.006 µL/min,0.015 µL/min,89%,"CCc1nc(-c2ccc(-c3ccc(CC[C@@H](N)CO)cc3)cc2)co1.Cl [Compound 24, (R)-2-Amino-4-(4′-(2-ethyloxazol-4-yl)-[1,1′-biphenyl]-4-yl)butan-1-ol hydrochloride]",0.24 ± 0.05 pmol/min,40.2 ± 7.3 µM,1.9 ± 0.3 pmol/min,128 ± 23.4 µM
0.012 µL/min,0.505 µL/min,94%,"CCc1nc(-c2ccc(-c3ccc(CC[C@@](C)(N)CO)cc3)cc2)co1.Cl [Compound 23, (R)-2-Amino-4-(4′-(2-ethyloxazol-4-yl)-[1,1′-biphenyl]-4-yl)-2-methylbutan-1-ol hydrochloride]",0.87 ± 0.09 pmol/min,65.5 ± 8.3 µM,65.2 ± 8.2 pmol/min,129 ± 15.6 µM
0.295 µL/min,1.545 µL/min,95%,"CCCCCCCCc1ccc(CC[C@@](C)(N)CO)cc1.Cl [Compound 21, (R)-2-Amino-2-methyl-4-(4-octylphenyl)butan-1-ol hydrochloride]",3.36 ± 0.62 pmol/min,11.4 ± 1.9 µM,221 ± 36.8 pmol/min,143 ± 25.4 µM
0.021 µL/min,3.121 µL/min,69%,"CCCCCCCCc1ccc(CC[C@@H](N)CO)cc1.Cl [Compound 22, (R)-2-Amino-4-(4-octylphenyl)butan-1-ol hydrochloride]",1.24 ± 0.31 pmol/min,58.2 ± 10.6 µM,28.4 ± 4.5 pmol/min,9.1 ± 1.8 µM
